Assay: Toxicity liver stage against HepG2, at 10uM
Type: cell-based
Set-up: test concentration 10 uM, cell line HepG2-A16-CD81EGFP
Settings: human, HepG2-A16-CD81EGFP cells; read-out: INHIBITION
Procedure, shortened: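 Uninfected HepG2-A16-CD81EGFP cells, 3 × 10^3 per well, 1536-well, plated on prespotted compound at 10 μM final, parasite-free screening media added to match infected plates; puromycin 10 μM positive, DMSO 0.5% negative; run in parallel with 48 h PbLuc assay at 37 °C, 5% CO2; viability by CellTiter-Glo luminescence, normalized to controls.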

SMILES	cytotoxicity at 10 µM [%]
CN(C)C(=O)[C@H]1C[C@H]2OCC[C@H]2N(Cc2ccc3ccccc3n2)C1	-55.9
Cc1ccsc1CN(C)C(=O)C1CCCN(C(N)=O)C1 (stereo not drawn)	5.09
CCOCCNC(=O)C(CCSC)NC(=O)c1ccc2ccccc2n1 (stereo not drawn)	-9.95
O=C(Cc1ccc2c(c1)CCCC2)Nc1cccnc1N1CCSCC1	11.4
COCCNC(=O)[C@@H]1C[C@H]2[C@H](CCN2c2cc(OC)ncn2)O1	8.56
CCc1nc(C2CCCN2C(=O)C2=COCC2)no1 (stereo not drawn)	8.64
Cc1cnccc1CN1CC[C@H](Oc2cccc(F)c2)[C@@](C)(O)C1	-5.55
Cc1ncoc1C(=O)N1CC[C@@H](O)[C@@H](O)[C@H](N2CCC(F)(F)CC2)C1	2.3
CC(C)c1nc2n(n1)CC(NCc1nc(C3CC3)no1)CC2 (stereo not drawn)	-7.59
O=C(Cc1ccc(-c2ccccc2)cc1)N1CCOCC(O)C1 (stereo not drawn)	1.51
CCCN(Cc1ccccc1O)S(=O)(=O)C(C)CC (stereo not drawn)	9.02
CC(C)OCCCNS(=O)(=O)c1ccc2c(c1)NC(=O)C(C)O2 (stereo not drawn)	0.893
COc1ncccc1CNC(=O)c1cc(C)on1	-20.2
COc1ccc(C2SC(C)=Nc3c2c(=O)[nH]n3C2CCCC2)cc1O (stereo not drawn)	9.98
CN(C)C(=O)Cn1cnc2c(Br)cccc2c1=O	-8.97
Cc1cccc(C2CCCN(C(=O)CN3CCC(C(N)=O)CC3)C2)c1 (stereo not drawn)	-5.17
CC(C)NC(=O)NCCCOC1CCOCC1	-17
NC(=O)c1cc2c(nc1Oc1ccc(CN3CCCC3)cc1F)CCC2	-3.62
CC(C)(C)CC(=O)N1[C@@H](c2ccco2)[C@@H](CO)C[C@]12CCCCNC2=O	0.122
Cn1nccc1-c1nc2c(cc1C(=O)O)CCN(C(=O)C1CC1)CC2	-143
COc1ccc(CC(=O)N2CC[C@H](CO)[C@H](O)C2)c(OC)c1	-0.392

SMILES	cytotoxicity at 10 µM [%]
CCc1cnc(CN(C)C(=O)Nc2cnn(CC3CCCO3)c2)s1 (stereo not drawn)	4.03
O=C(NCc1nncn1C1CC1)C1(c2ccc(F)cc2)CCCC1	-1.89
CC(C)C(C(=O)N1CCC(N(C)c2cccnn2)CC1)n1cncn1 (stereo not drawn)	-7.44
CC[C@@H](C)[C@H](NC(=O)Cn1ccc2c(Cl)cccc21)C(=O)O	2.88
CCCC1(CO)CCCN(C(=O)CN2CCN(CC)CC2)C1 (stereo not drawn)	0.854
O=C1NC(c2ccccc2)=N[C@@]12CC[C@@H]1CN(Cc3ccccc3)C[C@@H]12	-5.23
O=C(NCCO)C1CN(c2cncnc2)CCO1 (stereo not drawn)	-29.9
CN(C)CCCNC(=O)c1cnc(Cc2ccc(F)cc2)s1	3.47
CNc1nc2c(c(C(=O)N3CCCC3)n1)CN(Cc1nccn1C)CC2	-8.74
Cn1ccc(C(=O)N2CCN(c3ccccn3)CC2)cc1=O	-9.43
c1cnc(N2CCC(c3csc(Nc4cnccn4)n3)CC2)nc1	34
CC(=O)Nc1nc(C(=O)N2CCCC2c2noc(C(C)C)n2)cs1 (stereo not drawn)	-20.1
COCC1(C(=O)N[C@H]2CN(c3noc(C)n3)C[C@@H]2C2CC2)CCC1	-135
COc1c(CNC(C)c2sc(C)nc2C)c(C(C)C)nn1C (stereo not drawn)	7.97
c1cncc(C[C@H]2[C@H](N3CCOCC3)CCN2Cc2cccs2)c1	8.34
Cc1ccc(CN2Cc3nccn3CC(CN(C)C)C2)s1 (stereo not drawn)	-82.4
CC(=O)N1CCCC1c1cncc(Oc2ccc(F)cc2)n1 (stereo not drawn)	-15.8
Cc1nc(CN(Cc2cccnc2)Cc2ccsc2)c[nH]1	0.935
CSCc1noc(CN(C)C(C)c2nc(C)sc2C)n1 (stereo not drawn)	8.2
O=C(c1ccc(S(=O)(=O)NCCc2ccncc2)cc1)N1CCCC1	1.67
CCN1CCN(c2nc(O)cc(Cc3ccccc3F)n2)CC1	-1.83

SMILES	cytotoxicity at 10 µM [%]
c1coc(CN2CCO[C@H]3[C@H](OCC4CC4)CC[C@@H]32)c1	5.22
CCS(=O)(=O)c1nccn1-c1cccc(F)c1	3.12
Cc1nc(-c2ccccc2)n(CC(=O)NC(C)C)n1	-14.1
O=C(Cn1ccc(C(=O)O)n1)Nc1c(Cl)cccc1Cl	7.07
COc1cc(O)ccc1CN1CCN(C2CCc3ccccc3C2)CC1 (stereo not drawn)	-1.33
CN1CCOC(CNCCc2ccccn2)C1 (stereo not drawn)	-4.77
N#CCCCS(=O)(=O)NC1(c2ccc(F)cc2)CC1	2.9
Cc1cc(N(C)C)nc(C2(C)CCCN2C(=O)c2ccn(C)n2)n1 (stereo not drawn)	-1.06
O=C(CCCc1ccccc1)N1CCC(Nc2cccnn2)CC1	-5.89
Cc1cccc(Nc2cc(C)nc(C3CCCCN3CC(N)=O)n2)n1 (stereo not drawn)	-4.03
c1cc(C2CN(C3CCCCC3)C2)n[nH]1	4.18
Cc1nnc(CN(C)CC2(O)CCCN(CCC3CCCCC3)C2=O)o1 (stereo not drawn)	17.1
CN1CCN(CCNC(=O)c2sccc2C2CC2)CC1	-149
CCN(Cc1nc2c(cnn2C)c(=O)[nH]1)Cc1ccccc1Cl	-22.7
Cn1c(=O)oc2cc(S(=O)(=O)N3CCCCC3)c(Cl)cc21	19
Cn1cc(CN2CCn3cc(Cn4cccn4)nc3C2)cn1	4.49
COc1ccccc1N1CCN(C(=O)CCn2ccnc2C)CC1(C)C	-26.7
Cn1cccc1CN1CCC2(CC1)CC(Oc1cccnc1)C2	13.4
O=C(COc1cccc(F)c1)N1C[C@@H](O)[C@H](N2CCCC2)C1	-4.22
CN(CCCc1cnn(C)c1)c1nccc(-c2cc(C(=O)O)ccn2)n1	-3.29
FC(F)(F)C1CN(Cc2cnc3c(-c4ccccc4)cnn3c2)CCO1 (stereo not drawn)	-2.34

SMILES	cytotoxicity at 10 µM [%]
O=C(c1cnn2cc(CCO)cnc12)N1CCOC(C(F)(F)F)C1 (stereo not drawn)	3.24
COc1cc(C)c(C)cc1S(=O)(=O)NCC(O)c1cccn1C (stereo not drawn)	-6.19
COCCN1CCC2(CCC1=O)CN(c1ccnc(SC)n1)CCN2C (stereo not drawn)	2.41
CCc1noc(C(C)N2CCOCC2)n1 (stereo not drawn)	-6.5
CCCN(CC(F)(F)F)C(=O)c1cc(F)cc2[nH]cnc12	3.19
COC(=O)CNC(=O)c1scnc1C	7.71
CCN(CC)C(=O)CSc1ncc[nH]1	-9.94
c1cnc2c(CN3CCCCC3c3ccncn3)cnn2c1 (stereo not drawn)	-10.2
CC(=O)NCCC1CCCCN1C(=O)c1cccc(CCC(C)(C)O)c1 (stereo not drawn)	4.13
CCN1CCCC1CN(Cc1ccoc1)CC1CCN(CCOC)CC1 (stereo not drawn)	-2.64
Cc1cccc(NC(=O)c2csc(NCC(C)C)n2)n1	-3.33
O=C(Cn1c(=O)oc2ccccc21)N1Cc2cncnc2C1	-0.0603
Cc1cc(C(=O)N2CCC(n3cc(CO)nn3)CC2)ccc1F	-4.73
CN(CC1COc2ccccc2O1)C(=O)NCCCn1ccnc1 (stereo not drawn)	-5.54
Cc1nc(C)n(CC2CN(CCc3ccccc3Cl)CCO2)n1 (stereo not drawn)	-0.431
CCc1nnc2n1CCN(C(=O)c1csc(-c3cnn(C)c3)n1)C2	6.41
CC(C)Cn1cc2nc(N3CCCC(C)C3)[nH]cc-2c1=O (stereo not drawn)	2.22
Cc1ccc(C(=O)N(C)Cc2cscn2)c(=O)[nH]1	-7.69
CCCNC(=O)COc1ccc(-c2ccccc2)nc1	6.16
Cc1cc(C)nc(N2CCOC(c3cc(CCO)[nH]n3)C2)n1 (stereo not drawn)	1.89
